This is a sample that favours compounds with a hit; in the whole collection about 1.5% have one here.
Dynein transport: dynein cargo transport inhibition; 3617.4 mouse cells, GR-EGFP nuclear translocation imaging; test concentration mostly 20 µM; stimulated with dexamethasone, 1 µM; hits give low values; z-score, hits read low; 220,000 tested, 0.47% active;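 active = plate z-score of nuclear minus cytoplasmic receptor signal below a set negative limit, without overly bright fluorescence or cell loss, cut at about -3.5 in these data, passing the limit was not always enough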;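 also: z-score of nuclear minus cytoplasmic ring GR-EGFP intensity difference per well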
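medium = tetracycline-free induction medium containing charcoal-stripped FBS | also added = 1.0 µM final dexamethasone stimulus | schedule = 48 h induction, 1 h compound, 30 min dex at 37 °C | technique = fixed, Hoechst-stained cells imaged at 10x for EGFP | measure = GR-EGFP nuclear translocation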
TbHK1 inh: blocks Trypanosoma brucei hexokinase 1 activity; recombinant TbHK1, G6PDH-coupled NADH A340; inhibition, % at 10 µM; 220,000 tested, 0.11% active; AID 1430;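 active = inhibition of 50% or more in the single-dose primary screen; inactive = inhibition below 50%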
zVAD death inh: blocks zVAD induced death of L929 cells; AID 1377; viability rescue, % at 10 µM; L929 zVAD necroptosis rescue, ATP luminescence, 24 h; with zVAD 60 µM; 220,000 tested, 0.38% active;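 active = activation, scaled between plate controls, above about 75%, limit read from the data; inactive = activation under that limit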
TNF death inh: blocks TNF-alpha induced death of Jurkat FADD-/- cells | Jurkat FADD-/- TNF necroptosis rescue, ATP luminescence, 24 h; 0 = TNF only, 100 = no-TNF cells | activation (protection from cell death), % at 10 µM | 220,000 tested, 0.068% active;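 active = activation, meaning protection from cell death, of at least 50% relative to plate controls; inactive = activation below 50%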;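 also: necroptosis triggered by 40 ng/mL TNF-alpha added together with compound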
S1P4 antag: blocks the human S1P4 receptor | S1P4-expressing cells, antagonist mode, reporter read-out | inhibition, % at 4.98 µM | 220,000 tested, 0.26% active | AID 1510; in the data active = inhibition above about 29%
S1P4 ag: activates the human S1P4 receptor. O95977. S1P4-expressing cell line, agonist reporter assay. 220,000 tested, 0.35% active. activation, % at 4.98 µM; in the data active = activation above about 11%
S1P4 agonist cf: confirmation of human S1P4 receptor agonists; shares compounds with S1P4 ag; activation, % at 4.98 µM; S1P4 agonist cell-based reporter assay; 740 tested, 7% active; AID 1523; in the data active = activation above about 12%
S1P1 ag: activates human S1P1, counter-screen for S1P4 agonists | 740 tested, 4% active | shares compounds with S1P4 ag | S1P1 agonist cell-based assay, activation | activation, % at 4.98 µM; in the data active = activation above about 21%
Target sequence (P21453 whole entry, looked up): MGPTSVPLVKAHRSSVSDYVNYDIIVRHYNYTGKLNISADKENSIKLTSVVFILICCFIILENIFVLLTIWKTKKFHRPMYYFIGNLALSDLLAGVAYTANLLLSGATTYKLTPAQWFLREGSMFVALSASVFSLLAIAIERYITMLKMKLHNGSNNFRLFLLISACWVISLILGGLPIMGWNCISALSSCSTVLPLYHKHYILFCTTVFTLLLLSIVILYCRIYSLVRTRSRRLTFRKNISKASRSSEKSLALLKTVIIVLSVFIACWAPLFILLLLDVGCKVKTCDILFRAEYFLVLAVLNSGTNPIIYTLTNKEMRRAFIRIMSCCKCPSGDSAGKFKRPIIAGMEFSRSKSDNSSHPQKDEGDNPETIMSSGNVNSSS
Numbers stand for hits; - = inactive; . = no result given.

SMILES	Dynein transport	TbHK1 inh	zVAD death inh	TNF death inh	S1P4 antag	S1P4 ag	S1P4 agonist cf	S1P1 ag
CC(=O)Oc1cc2oc(=O)c3c(c2cc1Cl)CCC3	-	-	-	-	-	15.3	-	-
CC(c1ccccc1)C(Cc1nc2ccccc2[nH]1)c1nc2ccccc2[nH]1 (configuration not stated)	-	-	-	-	-	-	.	.
O=S(=O)(NC1CCCCC1NS(=O)(=O)c1ccc(F)cc1)c1ccc(F)cc1 (configuration not stated)	-	-	-	-	-	14.9	-	-
O=C(Cc1cccs1)Nc1cccc(-c2ccc3nncn3n2)c1	-	-	-	-	-	-	.	.
CC(C)(C)c1ccc(-c2cn(-c3ccc(Br)cc3)c3[n+]2CCCS3)cc1	-	-	-	-	-	-	.	.
Cc1cc(C(=O)CSc2nc3ccccc3c(=O)n2C)c(C)n1CC1CCCO1 (configuration not stated)	-	-	-	-	-	196.0	-	-
COCCN(CCOC)c1ncnc2c1cnn2-c1ccc(Cl)cc1	-	-	-	-	-	-	.	.
CC(C)(C)CC(C)(C)c1ccc(O)c(CN2CCN(CCC#N)CC2)c1	-	-	-	-	-	-	.	.
COc1ccccc1C(=O)Nn1cnc2ccccc2c1=O	-	-	-	-	-	-	.	.
NC(=S)N/N=C/c1coc2ccc(F)cc2c1=O	-	-	-	-	-	36.4	-	-
Cc1ccccc1S(=O)(=O)/N=C(/Nc1c(C)n(C)n(-c2ccccc2)c1=O)c1ccccc1	-	-	-	-	-	-	.	.
Cc1nn(-c2ccccc2)c(C)c1N	-	-	-	-	-	-	.	.
COc1ccc(CNC(=O)c2sc3nc4c(c(C(F)(F)F)c3c2N)CCC4)cc1	-	-	-	-	-	195.9	-	-
Cc1ccc(NC(=O)COC(=O)[C@H](C)NC(N)=O)c(C)c1	-	-	-	-	-	-	.	.
Cc1csc(NC(=O)CCc2c(C)nc3cc(-c4ccc(Cl)cc4)nn3c2C)n1	-	-	.	-	-	196.3	-	-
CCOc1ccc(-n2c(SCC(=O)Nc3nccs3)nnc2-c2ccoc2C)cc1	-	-	-	-	-	-	.	.
CN(C)c1ccc(NC(=O)c2ccc(Cn3cc([N+](=O)[O-])cn3)cc2)cc1	-	-	-	-	-	-	.	.
CCOC(=O)CN1C(=O)C(C)(C)Oc2ccc(C(=O)NC(C)(C)CC)cc21	-	-	-	-	-	27.9	-	-
Cc1cc(C=NCCCO)c(C)n1-c1cc(Cl)ccc1Cl	-	-	-	-	-	13.2	21.4	-
COc1ccc(Nc2ccc(N3C(=O)CC(C)C3=O)cc2[N+](=O)[O-])cc1OC (configuration not stated)	-	-	-	-	-	-	.	.
COc1ccc2nc(/C=N/NC(=O)[C@H](CCSC)NC(=O)OC(C)(C)C)ccc2c1	-	-	-	-	-	-	.	.
COc1ccc(Cn2ccnc2)cc1[N+](=O)[O-]	-	-	-	-	-	12.3	-	-
CC1Cc2ccccc2N1C(=O)NC1CC(=O)N(c2ccc3c(c2)OCCO3)C1 (configuration not stated)	-	-	-	-	-	-	.	.
Cn1c(O)c(N=NC(=S)Nc2ccccc2F)c2cc(S(=O)(=O)N3CCOCC3)ccc21	-	-	-	-	-	17	-	-
COc1ccc(C2c3cc(OC)c(OC)cc3CCN2C2CC(=O)N(c3ccccc3)C2=O)cc1OC (configuration not stated)	-	-	-	-	-	18.1	-	-
SMILES	Dynein transport	TbHK1 inh	zVAD death inh	TNF death inh	S1P4 antag	S1P4 ag	S1P4 agonist cf	S1P1 ag
O=C(CSc1nnc(NC(=O)Cc2ccccc2)s1)NCc1ccco1	-	-	-	-	-	16.6	-	-
O=C1/C(=C/c2cccc([N+](=O)[O-])c2)CCc2ccccc21	-	-	-	-	-	-	.	.
CC(C)NC(=O)C1COc2ccccc2O1 (configuration not stated)	-	-	-	-	-	64	-	-
Cc1nc(CNC(=O)CC2C(=O)NCCN2Cc2cccc(Oc3ccccc3)c2)cs1 (configuration not stated)	-	-	-	-	-	-	.	.
C/C(=N/NC(N)=S)c1cc2ccc(O)cc2oc1=O	-	-	-	-	-	38.8	17.8	-
COC(C(=O)Nc1c(F)cccc1F)c1ccccc1 (configuration not stated)	-	-	-	-	-	-	.	.
CNCc1c(C)nn(-c2ccccc2)c1C	-	-	-	-	-	34.5	-	-
Cc1cc(C)c2c(=O)[nH]c(SCC(=O)NCCc3ccccc3)nc2n1	-	-	-	-	-	12	-	-
CC1CCCN(C(=O)COc2ccc(Nc3ccccc3)cc2)C1 (configuration not stated)	-	-	-	-	-	-	.	.
CCCCC(=O)NC(Nc1ccc(C)cn1)(C(=O)OCC)C(F)(F)F (configuration not stated)	-	-	-	-	-	17.7	-	-
O=C(CSc1nc(-c2ccccc2)cs1)NCCN1C(=O)CSC1=O	-	-	-	-	-	-	.	.
COc1ccc(OCC(O)CNS(=O)(=O)c2cccc(Cl)c2)cc1 (configuration not stated)	-	-	-	-	-	-	.	.
CCOC(=O)c1cn(CC)c2cc(N3CCOCC3)c(F)cc2c1=O	-	-	-	-	-	13.7	-	-
CC1CC(NC(=O)CCn2c(=O)oc3ccccc32)CC(C)(C)C1 (configuration not stated)	-	-	-	-	-	12.1	-	-
O=S(=O)(c1ccccc1)c1ccc(C(F)(F)F)cn1	-	-	-	-	-	34.8	-	-
COCCN(C(=S)Nc1ccc(Cl)cc1OC)C1CCN(C(C)=O)CC1	-	-	-	-	-	-	.	.
O=C(CSc1nnc(CNC(=O)c2cccs2)o1)Nc1ccccc1	-	-	-	-	-	12.2	-	-
COc1cccc(NC(=O)c2ccc(NC(=O)C3CC(=O)OC34CCCCC4)cc2)c1 (configuration not stated)	-	-	-	-	-	-	.	.
Cc1ccsc1/C=N/Nc1ncnc2nc[nH]c12	-	-	-	-	-	-	.	.
Cc1ccc(-c2nnnn2-c2ccc(C)cc2)cc1	-	-	-	-	-	-	.	.
N#Cc1c(-c2ccccc2)ccnc1N1CCOCC1	-	-	-	-	-	-	.	.
N#Cc1cc2c(=O)n3ccccc3nc2n(-c2ccccc2Cl)c1=O	-	-	-	-	-	28.3	15.6	29.2
COCCNC(=S)N1CCC(NC(=O)c2ccco2)CC1	-	-	-	-	-	-	.	.
O=c1c2[nH]c3ccc(F)cc3c2ncn1CC1CCCO1 (configuration not stated)	-	-	-	-	-	37.5	-	-
COc1ccc(C(=O)COC(=O)c2ccc(OC)c(OC)c2)cc1OC	-	-	-	-	-	-	.	.
CCC(C)[C@H](NC(=O)OC(C)(C)C)C(=O)N/N=C/c1ccc2cc(OC)ccc2n1 (some centres not stated)	-	-	-	-	-	90	-	-

Screening data from PubChem BioAssay.
